According to publication PMC1301599 (Nucleic Acids Research, 2005):

What was measured:
Format in all cases: cell-based
[1] = system: HIV-1 Tat-dependent trans-activation (TAR RNA; HIV-1 LTR firefly luciferase) in HeLa Tet-Off/Tat/luc-f/luc-R cells; assay: Inhibition of Tat-dependent trans-activation in HeLa cell reporter assay; details: for reduction of firefly luciferase activity, 6 h delivery with chloroquine: 6 h incubation in presence of 100 µM chloroquine, then 18 h growth, 0.312-2.5 µM
In short: (§1)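 HeLa Tet-Off/Tat/luc-f/luc-R cells (HIV-1 LTR-firefly, CMV-Renilla), 10 × 10^3/well, grown 24 h at 37°C. They were exposed 6 h in Opti-MEM with 100 µM chloroquine, with or without test compound diluted from 2.5 µM in that medium. Cells were PBS-washed, then grown 18 h in DMEM/10% FBS. Lysate firefly and Renilla luminescence was read sequentially, normalised to parallel-plate viability absorbance, and expressed as % of cells without test compound. Two replicates, three experiments.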

[2] = system: constitutive CMV promoter-directed Renilla luciferase in HeLa Tet-Off/Tat/luc-f/luc-R cells; assay: Control Renilla luciferase expression in HeLa cell reporter assay; details: chloroquine alone treatment; data not shown
In short: as §1

[3] = system: HeLa Tet-Off/Tat/luc-f/luc-R cells; assay: Toxicity assay; details: 100 µM chloroquine; data not shown
In short: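 This ran on a duplicate plate of HeLa Tet-Off/Tat/luc-f/luc-R cells (10 × 10^3/well, 24 h at 37°C). The plate got 6 h with 100 µM chloroquine in Opti-MEM, then a PBS wash and 18 h in DMEM/10% FBS. Live cells were quantified colorimetrically with the CellTiter 96 AQueous One reagent, absorbance at 490 nm. Two replicates in each of three experiments.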

In the case of `CCN(CC)CCCC(C)Nc1ccnc2cc(Cl)ccc12` (centres unmarked) [chloroquine], the “level of firefly luciferase activity, chloroquine alone” value ([1]; 100 µM chloroquine, no CPP–PNA) is reported as “not significantly affected”, the “level of Renilla luciferase, chloroquine alone” value [2] is reported as “reduction” and the “HeLa cell viability, chloroquine alone” value [3] is reported as “No effect”.
In the case of “ATCGCTCGCACCATGC (disulfide) [scrambled conjugate 13]”, the “reduction of firefly luciferase activity, 6 h delivery with chloroquine” value [1] is reported as “no inhibitory activity”.
With “CTCCGCAGCTCAGATC (disulfide) [mismatched conjugate 13]” the “reduction of firefly luciferase activity, 6 h delivery with chloroquine” value [1] was “no inhibitory activity”.
